# Results from ChEMBL document CHEMBL1255332, “Isobolographic analysis of pharmacodynamic interactions between antifungal agents and ciprofloxacin against Candida albicans and Aspergillus fumigatus” (Antimicrob Agents Chemother, 2008).
# Assays:
# Type in all cases: functional, organism-based
# Candida albicans [1] = assay: Antifungal activity against Candida albicans CA362 by spectrophotometry
# How it was run: (§1)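 Clinical C. albicans blastoconidia came from 1- to 2-day Sabouraud cultures, with a final inoculum of 5 × 10^2 to 2.5 × 10^3 CFU/ml in RPMI 1640 buffered to pH 7 with 0.165 M MOPS. Incubation was 37°C for 24 h. A405 was corrected against a conidium-free plate and expressed as % of drug-free control, and an Emax model was fitted for EC50. Three replicates.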
# Aspergillus fumigatus [2] = assay: Antifungal activity against Aspergillus fumigatus AF2025 spectrophotometry
# How it was run: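 Conidia from 5–7-day Sabouraud agar cultures were adjusted to 80–82% transmittance at 530 nm, giving a final 0.4 × 10^4 to 5 × 10^4 CFU/ml in RPMI 1640 buffered at pH 7 with 0.165 M MOPS. They were tested in a checkerboard alone or with ciprofloxacin for 24 h at 37°C. A405 was converted to % of drug-free growth after background subtraction, an Emax model was fitted, and each test was run in triplicate.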
# Candida albicans [3] = assay: Antifungal activity against Candida albicans CA8621 by spectrophotometry; how it was run: as §1
# Aspergillus fumigatus [4] = assay: Antifungal activity against Aspergillus fumigatus AF4215 spectrophotometry
# How it was run: (§2)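 Clinical A. fumigatus conidia were harvested from 5- to 7-day Sabouraud cultures, with a final inoculum of 0.4 × 10^4 to 5 × 10^4 CFU/ml in RPMI 1640 (0.165 M MOPS, pH 7). Incubation was 37°C for 24 h. Growth at 405 nm, background-subtracted, was expressed as % of drug-free control, and an Emax model was fitted to give EC50. Three replicates.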
# Aspergillus fumigatus [5] = assay: Antifungal activity against Aspergillus fumigatus AF2350 by spectrophotometry; how it was run: as §2
# Candida albicans [6] = assay: Antifungal activity against Candida albicans CA5685 by spectrophotometry; how it was run: as §1
smiles,measurement,setting,value
C[C@@H]1[C@H](O)[C@@H](C)/C=C/C=C/C=C/C=C/C=C/C=C/C=C/[C@H](O[C@@H]2O[C@H](C)[C@@H](O)[C@H](N)[C@@H]2O)C[C@@H]2O[C@](O)(C[C@@H](O)C[C@@H](O)[C@H](O)CC[C@@H](O)C[C@@H](O)CC(=O)O[C@H]1C)C[C@H](O)[C@H]2C(=O)O [AMPHOTERICIN B],EC50,Candida albicans [1],0.25 mg/L
same,MIC,Candida albicans [1],0.125 mg/L
same,EC50,Aspergillus fumigatus [2],0.5 mg/L
same,MIC,Aspergillus fumigatus [2],0.5 mg/L
OC(Cn1cncn1)(Cn1cncn1)c1ccc(F)cc1F [FLUCONAZOLE],EC50,Candida albicans [3],0.09 mg/L
same,MIC,Candida albicans [3],0.125 mg/L
same,EC50,Aspergillus fumigatus [4],0.18 mg/L
same,MIC,Aspergillus fumigatus [4],0.5 mg/L
CC[C@H](C)C[C@H](C)CCCCCCCCC(=O)N[C@H]1C[C@@H](O)[C@@H](NCCN)NC(=O)[C@@H]2[C@@H](O)CCN2C(=O)[C@H]([C@H](O)CCN)NC(=O)[C@H]([C@H](O)[C@@H](O)c2ccc(O)cc2)NC(=O)[C@@H]2C[C@@H](O)CN2C(=O)[C@H]([C@@H](C)O)NC1=O [CASPOFUNGIN],EC50,Aspergillus fumigatus [5],28.8 mg/L
same,MIC,Aspergillus fumigatus [5],128 mg/L
same,EC50,Candida albicans [6],0.59 mg/L
same,MIC,Candida albicans [6],1 mg/L
